The values below come from ChEMBL document CHEMBL1137987, “O-alkoxyamidine prodrugs of furamidine: in vitro transport and microsomal metabolism as indicators of in vivo efficacy in a mouse model of Trypanosoma brucei rhodesiense infection” (J Med Chem, 2004).

Series [1] can be described thus: Half-life in human liver microsomes was determined. Type of series: ADME, Microsome. The gist of the method: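 Substrate at 10 µM final (from 5 mM methanol stocks) in 100 mM potassium phosphate pH 7.4 with 0.2 mg/mL pooled human liver microsomes. Preincubated 5 min, then started with 1 mM NADPH. Samples taken at 0–90 min, quenched with acetonitrile on ice, centrifuged, and supernatant analysed by HPLC-UV or LC-MS. Half-life from substrate loss.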

Series [2] relates to Caco-2. Put plainly: Apparent permeability determined across the Caco-2 cell monolayers in both apical (AP) to basolateral (BL) directions. Type of series: functional, cell-based. Conditions: Homo sapiens. A general note: Caco-2 cells form a polarised layer with tight junctions and transporters.
Series [3] relates to Trypanosoma brucei rhodesiense. The experiment in a line: In vitro inhibitory activity against Trypanosoma brucei rhodesiense evaluated in vitro.
In series [4] the test system is Mus musculus. Put plainly: In vivo effect (cures) determined by number of mice that survived (4) and are parasite free (4) for 60 days upon oral dose, observed in STIB900 mouse model.
For series [5], the system named is Mus musculus. Put plainly: In vivo effect on average days of survival was measured upon oral dose at 400 mg/kg in STIB900 mouse model. Format: functional. In a few lines:
(§1)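 Mice infected with T. b. rhodesiense STIB900 got four daily doses: intraperitoneal for the parent amidine (4 × 10 mg/kg), oral for the prodrugs (4 × 25, 4 × 50 or 4 × 100 mg/kg/day). Read-out is mean days of survival per group, followed to 60 days.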

In series [6] the test system is Mus musculus. The experiment in a line: In vivo effect on average days of survival was measured upon oral dose at 100 mg/kg in STIB900 mouse model. Type of series: functional. The gist of the method:
as §1

In series [7] the test system is Caco-2. The experiment in a line: Apparent permeability determined across the Caco-2 cell monolayers in both basolateral (BL) to apical (AP) directions. Format: functional, cell-based. Conditions: Homo sapiens.
The test system of series [8] is Mus musculus. Put plainly: In vivo effect (cures) determined by number of mice that survived (2) and are parasite free (4) for 60 days upon oral dose, observed in STIB900 mouse model.
For series [9], the system named is Mus musculus. The experiment in a line: In vivo effect (cures) determined by number of mice that survived (1) and are parasite free (4) for 60 days upon oral dose, observed in STIB900 mouse model.
In series [10] the test system is Mus musculus. Put plainly: In vivo effect on average days of survival was measured upon oral dose at 200 mg/kg in STIB900 mouse model. Format: functional. The gist of the method:
as §1

For series [11], the system named is Mus musculus. Put plainly: In vivo effect (cures) determined by number of mice that survived (0) and are parasite free (8) for 60 days upon intraperitoneal dose, observed in STIB900 mouse model. Format: functional. The gist of the method: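 T. b. rhodesiense STIB900 acute infection in mice, 4 mice per group (8 in one group). Four daily doses (4 × mg/kg/day); the parent amidine was given intraperitoneally and the prodrugs orally. A cure is a mouse surviving and parasite-free at 60 days, reported as cured/treated.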

In series [12] the test system is Mus musculus. Put plainly: In vivo effect on average days of survival was measured upon intraperitoneal dose at 40 mg/kg in STIB900 mouse model. Type of series: functional. In a few lines:
as §1

Bounds are passed on as bounds.

What is called half-life is the time in which the quantity being followed falls by half. A high value points to slow loss. In general, IC50 refers to the concentration that gives 50% inhibition. High values mean weaker potency, low ones greater potency.

For `CCONC(=N)c1ccc(-c2ccc(-c3ccc(C(=N)NOCC)cc3)o2)cc1`, the half-life in series [1] is 32 min. Besides, the Papp was 5.9e-06 with Caco-2 [2] and 3.7e-06 with Caco-2 [7]. This compound gave an IC50 in [3] of 0.645 µM. Further, the Dose in the series on Mus musculus [4] was found to be 400 mg/kg. Besides, the Survival days is over 60 with Mus musculus [5] and 32 with Mus musculus [6].
With `CCCCONC(=N)c1ccc(-c2ccc(-c3ccc(C(=N)NOCCCC)cc3)o2)cc1`, in series [3], the 50% inhibitory concentration (IC50) is 1.9 µM. Also, in the series with Mus musculus [5], the Survival days is listed as 9.
The like results for `CCCCCCONC(=N)c1ccc(-c2ccc(-c3ccc(C(=N)NOCCCCCC)cc3)o2)cc1` were, in that order, 5.7 µM and 6.
As for `CONC(=N)c1ccc(-c2ccc(-c3ccc(C(=N)NOC)cc3)o2)cc1` [PAFURAMIDINE], in series [1], the half-life was 4.16 min. For the same compound, the results for the Dose with Mus musculus [8], with Mus musculus [4] and with Mus musculus [9] were 200 mg/kg, 400 mg/kg and 100 mg/kg, respectively. The Papp in the series on Caco-2 [2] was found to be 6.04e-05; in the series on Caco-2 [7] it was 3.75e-05. Further, in [3], the IC50 stood at 14.6 µM. The Survival days in the series with Mus musculus [5], with Mus musculus [6] and in the series with Mus musculus [10] was over 60 each time.
Take `N=C(NO)c1ccc(-c2ccc(-c3ccc(/C(N)=N\O)cc3)o2)cc1`: the IC50 in [3] worked out at 66.4 µM. Besides, the Survival days in the series on Mus musculus [5] was found to be 50.
In the case of `CCCONC(=N)c1ccc(-c2ccc(-c3ccc(C(=N)NOCCC)cc3)o2)cc1`, the half-life in series [1] stood at 60 min. The midpoint of inhibition in [3], the IC50, lay at 0.472 µM. This compound had a Survival days with Mus musculus [5] of over 47.5. Further, the Dose in the series with Mus musculus [9] was determined as 400 mg/kg.
With `N=C(N)c1ccc(-c2ccc(-c3ccc(C(=N)N)cc3)o2)cc1` [FURAMIDINE], the Papp was found to be 3.8e-07 in the series with Caco-2 [2] and 8.5e-07 with Caco-2 [7]. The IC50 in [3] is 0.0045 µM. Also, the Dose with Mus musculus [11] worked out at 40 mg/kg. The compound also yielded a Survival days in the series on Mus musculus [12] of over 46.
In the case of `CC(C)ONC(=N)c1ccc(-c2ccc(-c3ccc(C(=N)NOC(C)C)cc3)o2)cc1`, the Dose in the series with Mus musculus [8] was found to be 400 mg/kg. Moreover, it took 12.6 µM to reach half-maximal inhibition in series [3] (IC50). The same compound returned a Survival days with Mus musculus [5] of 48.
